pIC50, pKd: −log10 of the molar value. The source made the active and inactive calls. The calls are words filed in the database; no cut-off is given here.
Tests used:
[1] = target: T1, Advanced glycosylation end product-specific receptor (Homo sapiens, UniProt Q15109); assay: Inhibition of human recombinant biotinylated receptor for advanced glycation end product expressed in Escherichia coli DE3 assessed as inhibition of binding to amyloid beta (1 to 42) at 20 uM after 60 mins by TMB-ELISA
Method in brief: (§1)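 Biotinylated human RAGE (1 μg, made in Origami2(DE3) with BirA) incubated on a streptavidin plate with oligomeric Aβ (10 μM stock pre-aggregated 24 h at 4 °C; 1 μL per well). Compound 20 μM in TBS-T/2.5% BSA, 60 min at ambient temperature. Bound Aβ detected with HRP-4G8 (1:1000) for 60 min, then TMB, read at 450 nm. Duplicates, mean ± SD.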

Mus musculus [2] = assay: Reduction in human amyloid beta (1 to 42) level in ICR mouse plasma at 25 mg/kg, ip administered 20 mins prior to human amyloid beta (1 to 40)-injection measured after 30 mins by ELISA relative to control; type: functional; set-up: scale not given: the % may be the effect or the level left; conditions: route intraperitoneal, in the assay text read “human amyloid beta (1 to 42)-injection” for “human amyloid beta (1 to 40)-injection”
Method in brief: (§2)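 Male ICR mice, 3 months old (n = 4), given test compound 25 mg/kg or vehicle ip. After 20 min, 200 μL of 25 μM human Aβ1−42 in PBS injected into the tail vein and left to circulate 30 min. Retro-orbital blood taken into EDTA tubes before sacrifice. Human Aβ measured in brain extracts (pg/mg protein) and plasma (ng/mL).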

[3] = target: Advanced glycosylation end product-specific receptor (Rattus norvegicus) (UniProt Q63495); assay: Inhibition of receptor for advanced glycation end product binding to amyloid beta 42 in rat C6 cells assessed as NFkappaB activation at 0.1 to 10 uM after 18 hrs by reporter gene assay; type: cell-based
Mus musculus [4] = assay: Inhibition of RAGE-mediated influx of human amyloid beta (1 to 42) into ICR mouse brain at 25 mg/kg, ip administered 20 mins prior to human amyloid beta (1 to 42)-injection measured after 30 mins by ELISA relative to control
C6 = assay: Cytotoxicity against rat C6 cells at 0.1 to 10 uM after 18 hrs; type: cell-based; conditions: c6, 18 h
[5] = target: T1, Advanced glycosylation end product-specific receptor; assay: Inhibition of human recombinant biotinylated receptor for advanced glycation end product expressed in Escherichia coli DE3 assessed as inhibition of binding to amyloid beta (1 to 42) after 60 mins by TMB-ELISA; method in brief: as §1
Mus musculus [6] = assay: Toxicity against transgenic mouse expressing PS1/APP swedish mutant assessed as lethality at 50 mg/kg/day, po administered for 3 months measured after 2 months; type: organism-based; set-up: route oral; conditions: in vivo, 1461 h
Method in brief: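 Male APPsw/PS1 transgenic mice, 6 months old (n = 4−5), dosed by oral gavage at 50 mg/(kg·day) until 9 months of age. Lethality was recorded as a side effect during the study. Cognitive function (Y-maze spontaneous alternation) was assessed after 2 months of dosing.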

Mus musculus [7] = assay: Procognitive activity in transgenic mouse expressing PS1/APP swedish mutant assessed as spontaneous alteration at 50 mg/kg/day, po administered for 3 months measured after 2 months by Y maze test (reference value: 50.95 +/- 10.8%); type: functional
Mus musculus [8] = assay: Inhibition of RAGE-mediated influx of human amyloid beta (1 to 42) into ICR mouse brain at 25 mg/kg, ip administered 20 mins prior to human amyloid beta (1 to 40)-injection measured after 30 mins by ELISA relative to control; type: functional; conditions: in the assay text read “human amyloid beta (1 to 42)-injection” for “human amyloid beta (1 to 40)-injection”, route intraperitoneal; method in brief: as §2
Mus musculus [9] = assay: Antialzheimer activity in transgenic mouse expressing PS1/APP swedish mutant assessed as soluble amyloid beta (1 to 40) level per mg of protein in brain at 50 mg/kg/day, po for 3 months by ELISA (reference value: 8.66 +/- 1.81 ng per mg of protein); type: functional
[10] = target: T1, Advanced glycosylation end product-specific receptor; assay: Binding affinity to human recombinant biotinylated receptor for advanced glycation end product expressed in Escherichia coli DE3 after 1 min by surface plasmon resonance assay
Method in brief: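 SPR with biotinylated RAGE captured to saturation on Neutravidin-coated chip channels, with a blank reference channel. Running buffer TBS (pH 7.4) with 0.05% Tween 20. Compounds serially diluted 50 to 3.1 μM in 2% DMSO, injected 1 min at 100 μL/min, then 400 s buffer dissociation. Responses reference-subtracted. Constants from a global Langmuir 1:1 fit.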

Mus musculus [11] = assay: Antialzheimer activity in transgenic mouse expressing PS1/APP swedish mutant assessed as insoluble amyloid beta (1 to 40) level per mg of protein in brain at 50 mg/kg/day, po for 3 months by ELISA (reference value: 137.38+/- 58.13 ng per mg of protein); type: functional
Mus musculus [12] = assay: Antialzheimer activity in transgenic mouse expressing PS1/APP swedish mutant assessed as insoluble amyloid beta (1 to 42) level per mg of protein in brain at 50 mg/kg/day, po for 3 months by ELISA (reference value: 513.73 +/- 219.56 ng per mg of protein); type: functional
Mus musculus [13] = assay: Antialzheimer activity in transgenic mouse expressing PS1/APP swedish mutant assessed as soluble amyloid beta (1 to 42) level per mg of protein in brain at 50 mg/kg/day, po for 3 months by ELISA (reference value: 17.34 +/- 5.17 ng per mg of protein); type: functional

Sequence of Advanced glycosylation end product-specific receptor (Rattus norvegicus) (Q63495 whole entry): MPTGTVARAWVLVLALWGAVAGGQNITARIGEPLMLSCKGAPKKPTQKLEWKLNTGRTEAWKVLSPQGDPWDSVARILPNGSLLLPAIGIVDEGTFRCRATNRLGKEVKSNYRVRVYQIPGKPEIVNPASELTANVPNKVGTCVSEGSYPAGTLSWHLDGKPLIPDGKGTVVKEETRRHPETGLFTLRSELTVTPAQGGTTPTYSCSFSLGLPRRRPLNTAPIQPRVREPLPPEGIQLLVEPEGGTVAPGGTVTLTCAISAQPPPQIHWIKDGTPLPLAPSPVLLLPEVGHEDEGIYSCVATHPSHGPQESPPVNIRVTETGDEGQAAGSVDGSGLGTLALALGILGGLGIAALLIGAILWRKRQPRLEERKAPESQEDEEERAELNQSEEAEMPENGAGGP
T1 sequence (Q15109 whole entry): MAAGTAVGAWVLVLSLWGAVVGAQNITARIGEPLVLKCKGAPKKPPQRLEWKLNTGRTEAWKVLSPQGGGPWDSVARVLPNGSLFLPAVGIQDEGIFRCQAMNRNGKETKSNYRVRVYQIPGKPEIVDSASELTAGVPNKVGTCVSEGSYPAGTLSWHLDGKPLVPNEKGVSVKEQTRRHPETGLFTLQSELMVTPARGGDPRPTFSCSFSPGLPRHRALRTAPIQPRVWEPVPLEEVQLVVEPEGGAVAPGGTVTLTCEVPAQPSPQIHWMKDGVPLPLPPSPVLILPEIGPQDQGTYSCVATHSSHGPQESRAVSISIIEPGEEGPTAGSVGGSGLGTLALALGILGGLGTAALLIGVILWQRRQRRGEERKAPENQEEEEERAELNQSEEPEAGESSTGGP

SMILES | inhibition [1] | further results
Cc1nc(NC(=O)CCCO)nc(C)c1OCc1ccccc1 | inactive | 
CCN(CC)CCOc1cccc(Nc2nc(-c3ccc(Cl)cc3)cc(N3CCCCC3)n2)c1 | 17.1% | 
CCN(CC)CCOc1ccc(Nc2nc(C)cc(Nc3ccccc3)n2)cc1 | 32.7% | 
CCN(CC)CCOc1cccc(Nc2nc(-c3ccc(Cl)cc3)cc(N3CCN(C)CC3)n2)c1 | 4.5% | 
CCN(CC)CCOc1cccc(Nc2nc(-c3ccc(Cl)cc3)cc(N3CCOCC3)n2)c1 | 3.1% | 
Cc1nc(NC(=O)CCCC(=O)O)nc(C)c1OCc1ccccc1 | inactive | 
CCN(CC)CCOc1ccc(Nc2nc(C)cc(-c3ccc(OC4CCCCC4)cc3)n2)cc1 | 32.6% | 
CCN(CC)CCOc1cccc(Nc2nc(C)cc(-c3ccc(OCCC4CCCCC4)cc3)n2)c1 | 49.6% | Activity (Mus musculus [2]): 5%; inhibition [3]: Active; inhibition in vivo at 25 mg/kg (Mus musculus [4]): 12.1%; Activity (C6): Non-toxic
CCN(CC)CCOc1cccc(Nc2nc(C)cc(-c3ccc(OC4CCCCC4)cc3)n2)c1 | 45.6% | 
CCN(CC)CCOc1ccc(Nc2nc(C)cc(-c3ccc(OCCc4ccc(Cl)cc4)cc3)n2)cc1 | inactive | 
CCN(CC)CCOc1ccc(Nc2nc(C)cc(-c3ccc(Oc4ccc(Cl)cc4)cc3)n2)cc1 | 21.1% | 
CCN(CC)CCOc1ccc(Nc2nc(C)cc(-c3ccc(Oc4ccc5ccccc5c4)cc3)n2)cc1 | 21.4% | 
CCN(CC)CCOc1cccc(Nc2nc(C)cc(-c3ccc(Cl)cc3)n2)c1 | 41.6% | 
CCN(CC)CCOc1ccc(Nc2nc(C)cc(-c3ccc(OCCC4CCCCC4)cc3)n2)cc1 | 32.7% | 
CCN(CC)CCOc1cccc(Nc2nc(-c3ccc(Cl)cc3)cc(-n3cccc3)n2)c1 | 26.3% | 
CCN(CC)CCOc1ccccc1Nc1nc(-c2ccc(Cl)cc2)cc(-c2ccc(Cl)cc2)n1 | 70.8% | Activity (Mus musculus [2]): 2.8%; inhibition [3]: Active; inhibition in vivo at 25 mg/kg (Mus musculus [4]): 18.3%; Activity (C6): Non-toxic; pIC50 [5]: 5.34
CCN(CC)CCOc1cccc(Nc2nc(-c3ccc(Cl)cc3)cc(-c3ccc(Cl)cc3)n2)c1 | 54% | Activity (Mus musculus [2]): 3.7%; inhibition [3]: Active; Activity (Mus musculus [6]): Non-toxic; Activity (Mus musculus [7]): 63.6%; inhibition in vivo at 25 mg/kg (Mus musculus [8]): 34.3%; Activity (Mus musculus [9]): 6.25 ng/mg; Activity [10]: Dose-dependent effect; pKd [10]: 3.99; Activity (Mus musculus [11]): 98.5 ng/mg; Activity (Mus musculus [12]): 354 ng/mg; Activity (Mus musculus [13]): 12 ng/mg; Activity (C6): Non-toxic; pIC50 [5]: 4.78
CCN(CC)CCOc1ccccc1Nc1nc(C)cc(-c2ccc(Cl)cc2)n1 | 47.2% | 
CCN(CC)CCOc1ccc(Nc2nc(C)cc(-c3ccc(OCCc4ccccc4)cc3)n2)cc1 | inactive | 
CCN(CC)CCOc1ccc(Nc2nc(-c3ccc(Cl)cc3)cc(-c3ccc(Cl)cc3)n2)cc1 | 33.6% | 
CCN(CC)CCOc1ccc(Nc2nc(C)cc(-c3ccc(Cl)cc3)n2)cc1 | 37.1% | 
CCN(CC)CCOc1ccc(Nc2nc(C)cc(-c3ccc(OCc4ccc(Cl)cc4)cc3)n2)cc1 | 12.7% | 

Further lines, with some results ahead:

inhibition [1] | SMILES | further results
30.9% | CCN(CC)CCOc1cccc(Nc2nc(C)cc(-c3ccc(OC)cc3)n2)c1 | 
16.2% | CCN(CC)CCOc1ccc(Nc2nc(C)c(O)c(C)n2)cc1 | 
inactive | CCN(CC)CCCCNc1nc(C)c(OCc2ccccc2)c(C)n1 | 
inactive | CCN(CC)CCCC(=O)Nc1nc(C)c(OCc2ccccc2)c(C)n1 | 
inactive | COc1c(C)nc(NC(=O)CCCC(=O)O)nc1C | 
inactive | CCN(CC)CCCC(=O)Nc1nc(C)c(O)c(C)n1 | 
31.7% | CCN(CC)CCOc1ccc(Nc2nc(C)cc(-c3ccc(OC)cc3)n2)cc1 | 
14.6% | CCN(CC)CCOc1ccc(Nc2nc(C)c(OCc3ccccc3)c(C)n2)cc1 | 
inactive | CCN(CC)CCCCNc1nc(C)c(OC)c(C)n1 | 
inactive | CCN(CC)CCCCNc1nc(C)c(O)c(C)n1 | 
33% | CCN(CC)CCOc1ccc(Nc2nc(C)cc(-c3ccccc3)n2)cc1 | 
inactive | COc1c(C)nc(NC(=O)CCCO)nc1C | 
16% | CCN(CC)CCOc1ccc(Nc2nc(C)cc(C)n2)cc1 | 
inactive | CCN(CC)CCCC(=O)Nc1nc(C)c(OC)c(C)n1 | 
43.3% | CCN(CC)CCOc1ccc(Nc2nc(C)cc(N3CCCCC3)n2)cc1 | 
20.8% | CCN(CC)CCOc1cccc(Nc2nc(C)cc(C)n2)c1 | 
30.6% | CCN(CC)CCOc1ccc(Nc2nc(C)cc(C3CCCCC3)n2)cc1 | 
